Each block holds one compound with its values, some of them ahead of it. Active and inactive are the calls of the source. The calls are words filed in the database; no cut-off is given here.
How the values were obtained:
[1] = Growth inhibition of human U87MG cells assessed as cell viability after 72 hrs by MTT assay; format: functional, cell-based, U-87MG ATCC; conditions: U-87 MG
Method in brief: (§1)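 Cells were grown in DMEM or RPMI with 10% FBS and 1% penicillin/streptomycin at 37 °C, 5% CO2. They were seeded at 2000–3000 cells, rested 24 h, then exposed to a range of concentrations for 72 h. MTT (5 mg/mL stock) was added for 2–4 h at 37 °C and formazan dissolved in DMSO. A570 was read and IC50 calculated; triplicate wells, three separate experiments.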

[2] = Growth inhibition of human PC3 cells assessed as cell viability after 72 hrs by MTT assay; format: functional, cell-based; conditions: PC-3, 72 h; method in brief: as §1
[3] = Growth inhibition of human HCT116 cells assessed as cell viability after 72 hrs by MTT assay; format: functional, cell-based; conditions: HCT-116, 72 h; method in brief: as §1
MCF7 [4] = assay: Growth inhibition of human MCF7 cells assessed as cell viability after 72 hrs by MTT assay; format: functional, cell-based; conditions: MCF7, 72 h; method in brief: as §1
[5] = Growth inhibition of human SW620 cells assessed as cell viability after 72 hrs by MTT assay; format: functional, cell-based; conditions: SW-620, 72 h; method in brief: as §1
CT26 = assay: Growth inhibition of mouse CT26 cells assessed as cell viability after 72 hrs by MTT assay; format: functional, cell-based; conditions: CT26, 72 h; method in brief: as §1
A549 = assay: Growth inhibition of human A549 cells assessed as cell viability after 72 hrs by MTT assay; format: functional, cell-based; conditions: A549, 72 h; method in brief: as §1
[6] = Growth inhibition of human LO2 cells assessed as cell viability after 72 hrs by MTT assay; format: cell-based; conditions: L02, 72 h; method in brief: as §1
HCT-116 [7] = assay: Inhibition of colony formation in human HCT116 cells at 0.3125 to 2.5 uM after 20 days by crystal violet staining based microscopic analysis; format: functional, cell-based
Method in brief: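 HCT116 cells were plated at 500 per well, left overnight at 37 °C, then treated with fresh compound-containing medium. Colonies were washed with cold PBS, fixed in 4% paraformaldehyde and stained with 0.5% crystal violet for 15 min. Colonies over 50 cells were counted by microscope and expressed as % of control; three independent experiments.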

[8] = Cell cycle arrest in human SW620 cells assessed as accumulation at G0/G1 phase at 0.3125 uM after 24 hrs by propidium iodide staining based flow cytometry (reference value: 38.47%); format: functional; conditions: SW-620
[9] = Cell cycle arrest in human SW620 cells assessed as accumulation at G0/G1 phase at 0.625 uM after 24 hrs by propidium iodide staining based flow cytometry (reference value: 38.47%); format: functional; conditions: SW-620
[10] = Cell cycle arrest in human SW620 cells assessed as accumulation at G0/G1 phase at 1.25 uM after 24 hrs by propidium iodide staining based flow cytometry (reference value: 38.47%); format: functional; conditions: SW-620
[11] = Cell cycle arrest in human SW620 cells assessed as accumulation at G0/G1 phase at 2.5 uM after 24 hrs by propidium iodide staining based flow cytometry (reference value: 38.47%); format: functional; conditions: SW-620
[12] = Cell cycle arrest in human SW620 cells assessed as accumulation at G0/G1 phase at 5 uM after 24 hrs by propidium iodide staining based flow cytometry (reference value: 38.47%); format: functional; conditions: SW-620
[13] = Cell cycle arrest in human SW620 cells assessed as accumulation at G2/M phase at 0.3125 uM after 24 hrs by propidium iodide staining based flow cytometry (reference value: 22.88%); format: functional; conditions: SW-620
[14] = Cell cycle arrest in human SW620 cells assessed as accumulation at G2/M phase at 0.625 uM after 24 hrs by propidium iodide staining based flow cytometry (reference value: 22.88%); format: functional; conditions: SW-620
[15] = Cell cycle arrest in human SW620 cells assessed as accumulation at G2/M phase at 1.25 uM after 24 hrs by propidium iodide staining based flow cytometry (reference value: 22.88%); format: functional; conditions: SW-620
[16] = Cell cycle arrest in human SW620 cells assessed as accumulation at G2/M phase at 2.5 uM after 24 hrs by propidium iodide staining based flow cytometry (reference value: 22.88%); format: functional; conditions: SW-620
[17] = Cell cycle arrest in human SW620 cells assessed as accumulation at G2/M phase at 5 uM after 24 hrs by propidium iodide staining based flow cytometry (reference value: 22.88%); format: functional; conditions: SW-620
[18] = Cell cycle arrest in human SW620 cells assessed as accumulation at S phase at 0.3125 uM after 24 hrs by propidium iodide staining based flow cytometry (reference value: 38.65%); format: functional; conditions: SW-620
[19] = Cell cycle arrest in human SW620 cells assessed as accumulation at S phase at 0.625 uM after 24 hrs by propidium iodide staining based flow cytometry (reference value: 38.65%); format: functional; conditions: SW-620
[20] = Cell cycle arrest in human SW620 cells assessed as accumulation at S phase at 1.25 uM after 24 hrs by propidium iodide staining based flow cytometry (reference value: 38.65%); format: functional; conditions: SW-620
[21] = Cell cycle arrest in human SW620 cells assessed as accumulation at S phase at 2.5 uM after 24 hrs by propidium iodide staining based flow cytometry (reference value: 38.65%); format: functional; conditions: SW-620
[22] = Cell cycle arrest in human SW620 cells assessed as accumulation at S phase at 5 uM after 24 hrs by propidium iodide staining based flow cytometry (reference value: 38.65%); format: functional; conditions: SW-620
[23] = Cell cycle arrest in human SW620 cells assessed as accumulation at G0/G1 phase after 24 hrs by propidium iodide staining based flow cytometry; format: functional; conditions: SW-620
SW-620 [24] = assay: Induction of apoptosis in human SW620 cells assessed as early apoptotic cells at 0.3125 uM after 24 hrs by Annexin V-FITC/propidium iodide staining based flow cytometry (reference value: 2.81%); format: functional
SW-620 [25] = assay: Induction of apoptosis in human SW620 cells assessed as early apoptotic cells at 0.625 uM after 24 hrs by Annexin V-FITC/propidium iodide staining based flow cytometry (reference value: 2.81%); format: functional
SW-620 [26] = assay: Induction of apoptosis in human SW620 cells assessed as early apoptotic cells at 1.25 uM after 24 hrs by Annexin V-FITC/propidium iodide staining based flow cytometry (reference value: 2.81%); format: functional
SW-620 [27] = assay: Induction of apoptosis in human SW620 cells assessed as early apoptotic cells at 2.5 uM after 24 hrs by Annexin V-FITC/propidium iodide staining based flow cytometry (reference value: 2.81%); format: functional
SW-620 [28] = assay: Induction of apoptosis in human SW620 cells assessed as early apoptotic cells at 5 uM after 24 hrs by Annexin V-FITC/propidium iodide staining based flow cytometry (reference value: 2.81%); format: functional
SW-620 [29] = assay: Induction of apoptosis in human SW620 cells assessed as late apoptotic cells at 0.3125 uM after 24 hrs by Annexin V-FITC/propidium iodide staining based flow cytometry (reference value: 1.02%); format: functional
SW-620 [30] = assay: Induction of apoptosis in human SW620 cells assessed as late apoptotic cells at 0.625 uM after 24 hrs by Annexin V-FITC/propidium iodide staining based flow cytometry (reference value: 1.02%); format: functional
SW-620 [31] = assay: Induction of apoptosis in human SW620 cells assessed as late apoptotic cells at 1.25 uM after 24 hrs by Annexin V-FITC/propidium iodide staining based flow cytometry (reference value: 1.02%); format: functional
SW-620 [32] = assay: Induction of apoptosis in human SW620 cells assessed as late apoptotic cells at 2.5 uM after 24 hrs by Annexin V-FITC/propidium iodide staining based flow cytometry (reference value: 1.02%); format: functional
SW-620 [33] = assay: Induction of apoptosis in human SW620 cells assessed as late apoptotic cells at 5 uM after 24 hrs by Annexin V-FITC/propidium iodide staining based flow cytometry (reference value: 1.02%); format: functional
SW-620 [34] = assay: Induction of apoptosis in human SW620 cells after 24 hrs by Annexin V-FITC/propidium iodide staining based flow cytometry; format: functional, cell-based
MCF7 [35] = assay: Inhibition of cell migration in human MCF7 cells at 5 uM after 24 hrs by wound healing assay; format: functional, cell-based
Method in brief: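 MCF-7 monolayers at 80–90% confluence were scratched with a sterile pipette tip. Fresh medium with 10% FBS and compound was added. Wounds were photographed at 0, 12 and 24 h at 37 °C.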

[36] = Antitumor activity against human HCT116 cells xenografted in Balb/c athymic nude mouse assessed as tumor growth inhibition at 80 mg/kg, ip once in 2 days for 24 days measured every 2 days during compound treatment relative to control; format: functional; conditions: HCT-116, ip, read-out: TGI
Method in brief: (§2)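 Female BALB/c athymic nude mice, 7 weeks old, received 1×10^7 HCT116 cells s.c. in the right flank. After one week, at about 100 mm³ mean tumour volume, mice were randomised to three groups of 8. Groups got vehicle, 40 or 80 mg/kg i.p. once every two days for 24 days. Tumour size and body weight were measured every two days. Volume = L×W²×0.5; inhibition was taken from mean volume change versus vehicle.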

HCT-116 [37] = assay: Antitumor activity against human HCT116 cells xenografted in ip dosed Balb/c athymic nude mouse assessed as tumor growth inhibition administered once in 2 days for 24 days measured every 2 days during compound treatment; format: functional, organism-based; method in brief: as §2
Mus musculus = assay: Toxicity in Balb/c athymic nude mouse xenografted with human HCT116 cells assessed as body weight loss at 40 to 80 mg/kg, ip once in 2 days for 24 days measured every 2 days during compound treatment; format: organism-based, HCT-116; conditions: in vivo; method in brief: as §2

SMILES: Cc1ccccc1-n1c(=O)[nH]c2c(=O)oc3ccc(-c4cccnc4)cc3c21
- IC50 [1]: > 40 µM
- IC50 [2]: > 40 µM
- IC50 [3]: > 40 µM

SMILES: CC(C)(C#N)c1ccc(-n2c(=O)[nH]c3c(=O)oc4ccc(-c5ccncc5)cc4c32)cc1
- IC50 [1]: 28.6 µM
- IC50 [2]: 29 µM

SMILES: N#CCc1ccc(-n2c(=O)[nH]c3c(=O)oc4ccc(-c5cnc6ccccc6c5)cc4c32)cc1
- IC50 [1]: 34.9 µM
- IC50 [2]: 30.2 µM
- IC50 [3]: 28.4 µM

SMILES: N#CCc1ccc(-n2c(=O)[nH]c3c(=O)oc4ccc(-c5ccc(O)cc5)cc4c32)cc1
- IC50 [1]: 29.6 µM
- IC50 [2]: 30.6 µM
- IC50 [3]: 30.1 µM

- IC50 (MCF7 [4]): 1.7 µM
- IC50 (CT26): 3.5 µM
- IC50 (A549): 9.5 µM
SMILES: CN1c2c(c3cc(-c4cnc5ccccc5c4)ccc3oc2=O)N(c2ccc(C(C)(C)C#N)cc2)C1(C)OC(C)(C)C (stereo not given)
- IC50 [1]: > 31 µM
- IC50 [2]: 18 µM
- IC50 [3]: 1.4 µM
- IC50 [5]: 3.55 µM
- IC50 [6]: 37 µM
- inhibition (HCT-116 [7]): Active
- Activity [8]: 38.8%
- Activity [9]: 40.3%
- Activity [10]: 43%
- Activity [11]: 47.5%
- Activity [12]: 60%
- Activity [13]: 26%
- Activity [14]: 22.8%
- Activity [15]: 20.5%
- Activity [16]: 15.3%
- Activity [17]: 9.68%
- Activity [18]: 35.2%
- Activity [19]: 36.9%
- Activity [20]: 36.6%
- Activity [21]: 37.2%
- Activity [22]: 30.3%
- Activity [23]: Dose-dependent effect
- Activity (SW-620 [24]): 6.75%
- Activity (SW-620 [25]): 8.59%
- Activity (SW-620 [26]): 16.76%
- Activity (SW-620 [27]): 16.78%
- Activity (SW-620 [28]): 31.33%
- Activity (SW-620 [29]): 8.96%
- Activity (SW-620 [30]): 9.09%
- Activity (SW-620 [31]): 8.43%
- Activity (SW-620 [32]): 9.44%
- Activity (SW-620 [33]): 11.57%
- Activity (SW-620 [34]): Dose-dependent effect
- inhibition (MCF7 [35]): Active
- inhibition in vivo at 80 mg/kg [36]: 53%
- TGI (HCT-116 [37]): Dose-dependent effect
- Activity (Mus musculus): Non-toxic

SMILES: N#CCc1ccc(-n2c(=O)[nH]c3c(=O)oc4ccc(-c5cccc(NS(=O)(=O)c6ccc(F)cc6)c5)cc4c32)cc1
- IC50 [1]: > 40 µM
- IC50 [2]: > 40 µM
- IC50 [3]: > 40 µM

SMILES: O=c1oc2ccc(-c3ccc(O)cc3)cc2c2c1[nH]c(=O)n2-c1ccccc1
- IC50 [1]: > 40 µM

SMILES: COc1ccc(-n2c(=O)[nH]c3c(=O)oc4ccc(-c5ccncc5)cc4c32)cc1
- IC50 [1]: > 40 µM
- IC50 [2]: > 40 µM
- IC50 [3]: > 40 µM

SMILES: Nc1cccc(-c2ccc3oc(=O)c4[nH]c(=O)n(-c5ccccc5)c4c3c2)c1
- IC50 [1]: > 40 µM
- IC50 [2]: > 40 µM

SMILES: CC(C)(C#N)c1ccc(-n2c(=O)[nH]c3c(=O)oc4ccc(-c5cnc6ccccc6c5)cc4c32)cc1
- IC50 [1]: 33.4 µM
- IC50 [2]: 19.8 µM
- IC50 [3]: 20.4 µM

SMILES: COc1ccc(-n2c(=O)[nH]c3c(=O)oc4ccc(-c5cnc6ccccc6c5)cc4c32)cc1
- IC50 [1]: > 40 µM
- IC50 [2]: > 40 µM
- IC50 [3]: > 40 µM

SMILES: N#CCc1ccc(-n2c(=O)[nH]c3c(=O)oc4ccc(-c5cccc(N)c5)cc4c32)cc1
- IC50 [1]: > 40 µM
- IC50 [2]: 36.5 µM

SMILES: O=c1oc2ccc(-c3ccccc3)cc2c2c1[nH]c(=O)n2-c1ccccc1
- IC50 [1]: > 40 µM
- IC50 [2]: > 40 µM
